Source: ChEMBL document CHEMBL3098029, “Studies on the synthetic and structural aspects of benzosuberones bearing 2, 4-thiazolidenone moiety as potential anti-cancer agents” (Eur J Med Chem, 2014)

How the values were obtained:
A549 = assay: Cytotoxicity against human A549 cells by MTT assay; type: functional, cell-based
Summary of the method: (§1)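 Growth inhibition in 96-well plates, read by cell-mediated reduction of tetrazolium (MTT) to insoluble formazan, with doxorubicin as standard. Cell lines are A549 (alveolar adenocarcinoma, CCL-185), HeLa (cervical, CCL-2), MDA-MB-231 (breast, HTB26), MCF7 (breast, HTB22) and normal embryonic kidney HEK293. IC50 taken from plotted absorbance data, given as mean ± SD of three independent determinations.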

MDA-MB-231 = assay: Cytotoxicity against human MDA-MB-231 cells by MTT assay; type: functional, cell-based; summary of the method: as §1
HeLa = assay: Cytotoxicity against human HeLa cells by MTT assay; type: functional, cell-based; summary of the method: as §1
HEK293 = assay: Cytotoxicity against HEK293 cells by MTT assay; type: cell-based; conditions: Homo sapiens; summary of the method: as §1
MCF7 = assay: Cytotoxicity against human MCF7 cells by MTT assay; type: functional, cell-based; summary of the method: as §1

With `O=C(CN1C(=O)CSC1=O)c1ccccc1` the IC50 (A549) was 14.1 µM, the IC50 (MDA-MB-231) was greater than 100 µM and the IC50 (HeLa) was greater than 100 µM. It also gave an IC50 (HEK293) greater than 100 µM and an IC50 (MCF7) greater than 100 µM.

With `O=C(CN1C(=O)S/C(=C\C2=C(Cl)c3ccccc3CCC2)C1=O)c1ccccc1` the IC50 (A549) was 4.89 µM, the IC50 (MDA-MB-231) was 13.3 µM and the IC50 (HeLa) was 2.98 µM. For the same compound, the IC50 (HEK293) was greater than 100 µM and the IC50 (MCF7) was 5.31 µM.

`Cc1ccc(C(=O)CN2C(=O)S/C(=C\C3=C(Cl)c4ccccc4CCC3)C2=O)cc1` gave an IC50 (A549) greater than 100 µM, an IC50 (MDA-MB-231) of 5.84 µM and an IC50 (HeLa) of 7.89 µM. The IC50 (HEK293) was greater than 100 µM and the IC50 (MCF7) was greater than 100 µM.

For `COc1ccc(C(=O)CN2C(=O)S/C(=C\C3=C(Cl)c4ccccc4CCC3)C2=O)cc1`, the IC50 (A549) was 5.44 µM, the IC50 (MDA-MB-231) was greater than 100 µM and the IC50 (HeLa) was greater than 100 µM. The IC50 (HEK293) was greater than 100 µM and the IC50 (MCF7) was 8.95 µM.

Work on `O=C(CN1C(=O)S/C(=C\C2=C(Cl)c3ccccc3CCC2)C1=O)c1ccc(Cl)cc1` yielded an IC50 (A549) greater than 100 µM, an IC50 (MDA-MB-231) greater than 100 µM and an IC50 (HeLa) greater than 100 µM. The IC50 (HEK293) was greater than 100 µM and the IC50 (MCF7) was greater than 100 µM.

`O=C(CN1C(=O)S/C(=C\C2=C(Cl)c3ccccc3CCC2)C1=O)c1ccc(Br)cc1` showed an IC50 (A549) of 5.75 µM, an IC50 (MDA-MB-231) greater than 100 µM and an IC50 (HeLa) greater than 100 µM. For the same compound, the IC50 (HEK293) was greater than 100 µM and the IC50 (MCF7) was 51.7 µM.

For `Cc1cc2c(cc1C)C(Cl)=C(/C=C1\SC(=O)N(CC(=O)c3ccccc3)C1=O)CCC2`, the IC50 (A549) was greater than 100 µM, the IC50 (MDA-MB-231) was greater than 100 µM and the IC50 (HeLa) was 7.89 µM. The IC50 (HEK293) was greater than 100 µM and the IC50 (MCF7) was greater than 100 µM.

In the case of `Cc1ccc(C(=O)CN2C(=O)S/C(=C\C3=C(Cl)c4cc(C)c(C)cc4CCC3)C2=O)cc1`, the IC50 (A549) is reported as greater than 100 µM, the IC50 (MDA-MB-231) is reported as 13.4 µM and the IC50 (HeLa) is reported as greater than 100 µM. It also gave an IC50 (HEK293) greater than 100 µM and an IC50 (MCF7) of 1.91 µM.

With `COc1ccc(C(=O)CN2C(=O)S/C(=C\C3=C(Cl)c4cc(C)c(C)cc4CCC3)C2=O)cc1` the IC50 (A549) was greater than 100 µM, the IC50 (MDA-MB-231) was 7.89 µM and the IC50 (HeLa) was 17.9 µM. It also gave an IC50 (HEK293) greater than 100 µM and an IC50 (MCF7) greater than 100 µM.

`Cc1cc2c(cc1C)C(Cl)=C(/C=C1\SC(=O)N(CC(=O)c3ccc(Cl)cc3)C1=O)CCC2` gave an IC50 (A549) of 3.49 µM, an IC50 (MDA-MB-231) greater than 100 µM and an IC50 (HeLa) greater than 100 µM. For the same compound, the IC50 (HEK293) was greater than 100 µM and the IC50 (MCF7) was 9.85 µM.

`Cc1cc2c(cc1C)C(Cl)=C(/C=C1\SC(=O)N(CC(=O)c3ccc(Br)cc3)C1=O)CCC2` showed an IC50 (A549) of 9.69 µM, an IC50 (MDA-MB-231) greater than 100 µM and an IC50 (HeLa) greater than 100 µM. For the same compound, the IC50 (HEK293) was greater than 100 µM and the IC50 (MCF7) was 36.8 µM.

For `Cc1ccc(C(=O)CN2C(=O)CSC2=O)cc1`, the IC50 (A549) was 17 µM, the IC50 (MDA-MB-231) was greater than 100 µM and the IC50 (HeLa) was greater than 100 µM. It also gave an IC50 (HEK293) greater than 100 µM and an IC50 (MCF7) greater than 100 µM.

`COc1ccc(C(=O)CN2C(=O)CSC2=O)cc1` gave an IC50 (A549) greater than 100 µM, an IC50 (MDA-MB-231) greater than 100 µM and an IC50 (HeLa) greater than 100 µM. The IC50 (HEK293) was greater than 100 µM and the IC50 (MCF7) was greater than 100 µM.

Work on `O=C(CN1C(=O)CSC1=O)c1ccc(Cl)cc1` yielded an IC50 (A549) greater than 100 µM, an IC50 (MDA-MB-231) greater than 100 µM and an IC50 (HeLa) greater than 100 µM. It also gave an IC50 (HEK293) of 14 µM and an IC50 (MCF7) greater than 100 µM.

`O=C(CN1C(=O)CSC1=O)c1ccc(Br)cc1` showed an IC50 (A549) of 22.7 µM, an IC50 (MDA-MB-231) greater than 100 µM and an IC50 (HeLa) greater than 100 µM. The IC50 (HEK293) was greater than 100 µM and the IC50 (MCF7) was greater than 100 µM.

Work on `O=C1NC(=O)/C(=C/C2=C(Cl)c3ccccc3CCC2)S1` yielded an IC50 (A549) greater than 100 µM, an IC50 (MDA-MB-231) greater than 100 µM and an IC50 (HeLa) greater than 100 µM. The IC50 (HEK293) was greater than 100 µM and the IC50 (MCF7) was greater than 100 µM.

With `Cc1cc2c(cc1C)C(Cl)=C(/C=C1\SC(=O)NC1=O)CCC2` the IC50 (A549) was 5.39 µM, the IC50 (MDA-MB-231) was 5.79 µM and the IC50 (HeLa) was 5.89 µM. The IC50 (HEK293) was greater than 100 µM and the IC50 (MCF7) was greater than 100 µM.

For `COc1cccc2c1C(=O)c1c(O)c3c(c(O)c1C2=O)C[C@@](O)(C(=O)CO)C[C@@H]3O[C@H]1C[C@H](N)[C@H](O)[C@H](C)O1` [DOXORUBICIN], the IC50 (HEK293) was greater than 100 µM.
